According to the array DNA melting data of Ke et al. (doi:10.1101/2024.01.08.574731):

What was measured:
[1] = folding enthalpy; higher = less favourable; fluorescence melt of hairpins on a sequencing array, two-state fit; details: sodium 0.088 M
Procedure, shortened: (§1)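 Cy3 fluorescence of library hairpins on a sequenced MiSeq flow cell, with annealed Cy3 and quencher oligos, was imaged in 50 mM Na-HEPES pH 8.0, 25 mM NaCl in 2.5 °C steps up to 60 °C. Signals were normalised to pre-quench Cy3 and to control variants. Melting temperature and folding enthalpy came from bootstrapped two-state fits, inverse-variance combined over four replicates. Fitted temperatures were raised by 9.35 °C to match UV melts.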

[2] = melting temperature; fluorescence melt of hairpins on a sequencing array, two-state fit, raised by 9.35 °C to match UV melts; details: sodium 0.088 M
Procedure, shortened: as §1

| Sequence | folding enthalpy [1] [kcal/mol] | Tm [2] [°C] |
| --- | --- | --- |
| GATCGAGGTCTCGATC ((((((....)))))) | -38.5 | 55.8 |
| GATCGAGGTTCGATC ((((((...)))))) | -38.6 | 51.6 |
| GATCGAGTTGTCGATC ((((((....)))))) | -39.4 | 52.8 |
| GATCGAGTTTCGATC ((((((...)))))) | -31.4 | 53 |
| GATCGATACTCGATC ((((((...)))))) | -41.3 | 51.3 |
| GATCGATAGATCGATC ((((((....)))))) | -18.9 | 61.1 |
| GATCGATAGTCGATC ((((((...)))))) | -30.3 | 48.7 |
| GATCGATAGTTCGATC ((((((....)))))) | -39.3 | 50.8 |
| GATCGATCATCGATC ((((((...)))))) | -33.2 | 50.5 |
| GATCGATCCTTCGATC ((((((....)))))) | -45.3 | 55.5 |
| GATCGATCTCTCGATC ((((((....)))))) | -41.2 | 51.4 |
| GATCGATTACTCGATC ((((((....)))))) | -47.6 | 51 |
| GATCGATTCTCGATC ((((((...)))))) | -38.8 | 53.3 |
| GATCGATTGGTCGATC ((((((....)))))) | -37.6 | 53.2 |
| GATCGCAATCGCGATC ((((((....)))))) | -32.2 | 67.9 |
| GATCGCACACGCGATC ((((((....)))))) | -38 | 68.2 |
| GATCGCACGGGCGATC ((((((....)))))) | -30.9 | 67.1 |
| GATCGCACTCGCGATC ((((((....)))))) | -34.7 | 68.4 |
| GATCGCAGGCGCGATC ((((((....)))))) | -35.1 | 68.3 |
| GATCGCATAAGCGATC ((((((....)))))) | -32.5 | 69.2 |
| GATCGCCAACGCGATC ((((((....)))))) | -36.6 | 62.9 |
| GATCGCCACAGCGATC ((((((....)))))) | -38.2 | 68.8 |
| GATCGCCAGAGCGATC ((((((....)))))) | -37.6 | 68.3 |
| GATCGCCAGGGCGATC ((((((....)))))) | -31 | 68.3 |

| Sequence | folding enthalpy [1] [kcal/mol] | Tm [2] [°C] |
| --- | --- | --- |
| GATCGCCATTGCGATC ((((((....)))))) | -38 | 67.5 |
| GATCGCCCAGGCGATC ((((((....)))))) | -25.1 | 68.2 |
| GATCGCCCCAGCGATC ((((((....)))))) | -33.5 | 68.5 |
| GATCGCCCGAGCGATC ((((((....)))))) | -37.4 | 67.5 |
| GATCGCCGAAAGGCTATC (((.(((....))).))) | -20.4 | 42.1 |
| GATCGCCGAGCGATC ((((((...)))))) | -32.5 | 67.3 |
| GATCGCCGGAGCGATC ((((((....)))))) | -31.6 | 68.9 |
| GATCGCCGGCGCGATC ((((((....)))))) | -34.1 | 61.1 |
| GATCGCCGGGCGATC ((((((...)))))) | -31.1 | 67.8 |
| GATCGCCGTAGCGATC ((((((....)))))) | -45 | 69.2 |
| GATCGCCTATGCGATC ((((((....)))))) | -31.6 | 68.1 |
| GATCGCCTCTGCGATC ((((((....)))))) | -37 | 66.5 |
| GATCGCCTGTGCGATC ((((((....)))))) | -36.7 | 66.8 |
| GATCGCGAAAGCGCATC ((((((....))).))) | -15.3 | 51.4 |
| GATCGCGAAAGCGGAATC ((((((....)))..))) | -10.9 | 34.8 |
| GATCGCGAGGGCGATC ((((((....)))))) | -38 | 68 |
| GATCGCTCACGCGATC ((((((....)))))) | -41.2 | 67.8 |
| GATCGCTCCCGCGATC ((((((....)))))) | -34.3 | 67.8 |
| GATCGCTCCGGCGATC ((((((....)))))) | -39.2 | 68.4 |
| GATCGCTCTGCGATC ((((((...)))))) | -41.8 | 68.5 |
| GATCGCTGACGCGATC ((((((....)))))) | -36.5 | 66.7 |
| GATCGCTGCGGCGATC ((((((....)))))) | -38.9 | 68.9 |
| GATCGCTGGTGCGATC ((((((....)))))) | -34.2 | 68.6 |
| GATCGCTTCTGCGATC ((((((....)))))) | -42.3 | 68.3 |

| Sequence | folding enthalpy [1] [kcal/mol] | Tm [2] [°C] |
| --- | --- | --- |
| GATCGCTTTCGCGATC ((((((....)))))) | -38.4 | 67.4 |
| GATCGGAAACCCGATC ((((((....)))))) | -34.6 | 53.9 |
| GATCGGAACCCGATC ((((((...)))))) | -44 | 54 |
| GATCGGAACGCCGATC ((((((....)))))) | -41.2 | 54.7 |
| GATCGGACAACCGATC ((((((....)))))) | -34.7 | 53.5 |
| GATCGGACGCCGATC ((((((...)))))) | -37.4 | 53.6 |
| GATCGGAGCACCGATC ((((((....)))))) | -34.3 | 57.4 |
| GATCGGAGGCCCGATC ((((((....)))))) | -34.1 | 56.4 |
| GATCGGAGTGCCGATC ((((((....)))))) | -30.2 | 57 |
| GATCGGAGTTCCGATC ((((((....)))))) | -37.8 | 56.7 |
| GATCGGATACCCGATC ((((((....)))))) | -40.3 | 56.6 |
| GATCGGATAGCCGATC ((((((....)))))) | -29.6 | 55.4 |
| GATCGGATGCCCGATC ((((((....)))))) | -27 | 55.5 |
| GATCGGATTACCGATC ((((((....)))))) | -38.7 | 58.2 |
| GATCGGCAACCGATC ((((((...)))))) | -36.7 | 54.6 |
| GATCGGCCGCCGATC ((((((...)))))) | -36.6 | 55.7 |
| GATCGGCGAAAGCCCATC (((.(((....))).))) | -11.2 | 36.4 |
| GATCGGCGAACCGATC ((((((....)))))) | -38.2 | 56.2 |
| GATCGGCTGCCCGATC ((((((....)))))) | -31.2 | 56.2 |
| GATCGGCTGGCCGATC ((((((....)))))) | -38.2 | 68.3 |
| GATCGGGACCCCGATC ((((((....)))))) | -39.4 | 62.4 |
| GATCGGGCCTCCGATC ((((((....)))))) | -36.6 | 59.7 |
| GATCGGGCTACCGATC ((((((....)))))) | -36.7 | 67.7 |
| GATCGGGGAAACCCGGTC ((.((((....)))).)) | -26.8 | 53.8 |

| Sequence | folding enthalpy [1] [kcal/mol] | Tm [2] [°C] |
| --- | --- | --- |
| GATCGGGGAACCGATC ((((((....)))))) | -34.1 | 65.3 |
| GATCGGGGTACCGATC ((((((....)))))) | -34.5 | 65.7 |
| GATCGGGTCACCGATC ((((((....)))))) | -36.4 | 67.4 |
| GATCGGGTCCCGATC ((((((...)))))) | -46.5 | 56.7 |
| GATCGGGTCGCCGATC ((((((....)))))) | -7.84 | 65.3 |
| GATCGGGTGACCGATC ((((((....)))))) | -36.4 | 67 |
| GATCGGGTGCCGATC ((((((...)))))) | -49.1 | 55.2 |
| GATCGGGTTGCCGATC ((((((....)))))) | -31.1 | 57.7 |
| GATCGGTAATCCGATC ((((((....)))))) | -40.8 | 57.3 |
| GATCGGTAGCCCGATC ((((((....)))))) | -30.1 | 56.3 |
| GATCGGTCACCGATC ((((((...)))))) | -36.2 | 55.8 |
| GATCGGTCTTCCGATC ((((((....)))))) | -37.2 | 58.9 |
| GATCGGTGAACCGATC ((((((....)))))) | -43.4 | 61 |
| GATCGGTGATCCGATC ((((((....)))))) | -41.2 | 56.8 |
| GATCGGTGTCCCGATC ((((((....)))))) | -38.3 | 58.4 |
| GATCGGTTACCCGATC ((((((....)))))) | -41.4 | 57.3 |
| GATCGGTTAGCCGATC ((((((....)))))) | -46.4 | 58.6 |
| GATCGGTTTGCCGATC ((((((....)))))) | -47.9 | 61.6 |
| GATCGTAAACACGATC ((((((....)))))) | -36.9 | 52 |
| GATCGTAACACGATC ((((((...)))))) | -37.4 | 57.5 |
| GATCGTAACGACGATC ((((((....)))))) | -34.8 | 54.9 |
| GATCGTAACTACGATC ((((((....)))))) | -41.6 | 56 |
| GATCGTACAAACGATC ((((((....)))))) | -40.2 | 52.6 |
| GATCGTACTAACGATC ((((((....)))))) | -39.1 | 54.8 |
